Experimental data as given in ChEMBL document CHEMBL3124843, “Synthesis, cytostatic, antimicrobial, and anti-HCV activity of 6-substituted 7-(het)aryl-7-deazapurine ribonucleosides” (J Med Chem, 2014).
Calls of active or inactive are those of the source. How the calls were made is not given here.

Columns and labels:
[1] = Cytostatic activity against human CEM-DNR-bulk cells after 72 hrs by MTT assay; assay type: functional, cell-based
Method in brief: (§1)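 IC50 is the concentration that cuts cell growth by 50%, read by quantitative metabolic MTT staining after a 3-day treatment. The resistant sublines were made by raising the concentration of the cytotoxic drug step by step. CEM-DNR-bulk (daunorubicin-selected) stably overexpresses mrp-1. K562-TAX (paclitaxel-selected) expresses only mdr-1. HCT116p53−/− carries null p53 alleles. BJ and MRC-5 are nonmalignant fibroblasts.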

Pseudomonas aeruginosa [2] = experiment: Antibacterial activity against Pseudomonas aeruginosa CCM 3955 after 24 hrs; assay type: functional, organism-based
Staphylococcus aureus [3] = experiment: Antibacterial activity against Staphylococcus aureus CCM 3953 after 24 hrs; assay type: functional, organism-based
HCT-116 [4] = experiment: Cytostatic activity against p53-deficient human HCT116 cells after 72 hrs by MTT assay; assay type: functional, cell-based; conditions: HCT-116, 72 h; method in brief: as §1
HL-60 = experiment: Antiproliferative activity against human HL60 cells after 72 hrs by XTT assay; assay type: functional, cell-based; conditions: HL-60, 72 h
Method in brief: (§2)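 Antiproliferative test on HL-60 promyelocytic leukemia and HeLa S3 cervical carcinoma cells growing in liquid suspension.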

Candida albicans = experiment: Antifungal activity against Candida albicans after 48 hrs; assay type: functional, organism-based
Escherichia coli [5] = experiment: Antibacterial activity against Escherichia coli CCM 3954 after 24 hrs; assay type: functional, organism-based
MRC5 = experiment: Cytostatic activity against human MRC5 cells after 72 hrs by MTT assay; assay type: ADME, cell-based; conditions: MRC5, 72 h; method in brief: as §1
Candida parapsilosis = experiment: Antifungal activity against Candida parapsilosis after 48 hrs; assay type: functional, organism-based
Candida tropicalis = experiment: Antifungal activity against Candida tropicalis after 48 hrs; assay type: functional, organism-based
CCRF-CEM = experiment: Cytostatic activity against human CCRF-CEM cells after 72 hrs by MTT assay; assay type: functional, cell-based; method in brief: as §1
HCT-116 [6] = experiment: Cytostatic activity against human HCT116 cells after 72 hrs by MTT assay; assay type: functional, cell-based; conditions: HCT-116, 72 h; method in brief: as §1
K562 [7] = experiment: Cytostatic activity against paclitaxel-resistant human K562 cells after 72 hrs by MTT assay; assay type: functional, cell-based; conditions: K562, 72 h; method in brief: as §1
Pseudomonas aeruginosa [8] = experiment: Antibacterial activity against multi-resistant Pseudomonas aeruginosa A/16575 after 24 hrs; assay type: functional, organism-based
Enterococcus faecalis = experiment: Antibacterial activity against Enterococcus faecalis CCM 4224 after 24 hrs; assay type: functional, organism-based
HepG2 = experiment: Antiproliferative activity against human HepG2 cells after 72 hrs by XTT assay; assay type: functional, cell-based; conditions: HepG2, 72 h
[9] = Cytotoxicity against human HuH7 cells infected with Hepatitis C virus subtype 1b; assay type: cell-based, Huh-7
[10] = tested on: Staphylococcus haemolyticus; experiment: Antibacterial activity against methicillin-resistant Staphylococcus haemolyticus A/16568 after 24 hrs; assay type: functional, organism-based
Escherichia coli [11] = experiment: Antibacterial activity against multi-resistant Escherichia coli C/16702 after 24 hrs; assay type: functional, organism-based
Pichia kudriavzevii = experiment: Antifungal activity against Candida crusei after 48 hrs; assay type: functional, organism-based
[12] = Antiproliferative activity against human HeLaS3 cells after 72 hrs by XTT assay; assay type: functional, cell-based; conditions: HeLa S3, 72 h; method in brief: as §2
Hepatitis C virus = experiment: Antiviral activity against Hepatitis C virus subtype 1b infected in human HuH7 cells; assay type: functional, organism-based, Hepacivirus hominis; conditions: genotype 1b, Huh-7
Staphylococcus aureus [13] = experiment: Antibacterial activity against methicillin-resistant Staphylococcus aureus MRSA 4591 after 24 hrs; assay type: functional, organism-based
BJ = experiment: Cytostatic activity against human BJ cells after 72 hrs by MTT assay; assay type: ADME, cell-based; method in brief: as §1
K562 [14] = experiment: Cytostatic activity against human K562 cells after 72 hrs by MTT assay; assay type: functional, cell-based; conditions: K562, 72 h; method in brief: as §1
A549 = experiment: Cytostatic activity against human A549 cells after 72 hrs by MTT assay; assay type: functional, cell-based; conditions: A549, 72 h; method in brief: as §1

SMILES | IC50 [1] [µM] | Activity (Pseudomonas aeruginosa [2]) | Activity (Staphylococcus aureus [3]) | IC50 (HCT-116 [4]) [µM] | IC50 (HL-60) [µM] | Activity (Candida albicans) | Activity (Escherichia coli [5]) | IC50 (MRC5) [µM] | Activity (Candida parapsilosis) | Activity (Candida tropicalis) | IC50 (CCRF-CEM) [µM] | IC50 (HCT-116 [6]) [µM] | IC50 (K562 [7]) [µM] | Activity (Pseudomonas aeruginosa [8]) | Activity (Enterococcus faecalis) | IC50 (HepG2) [µM] | CC50 [9] [µM] | Activity [10] | Activity (Escherichia coli [11]) | Activity (Pichia kudriavzevii) | also measured
COc1nc(N)nc2c1c(-c1ccsc1)cn2[C@@H]1O[C@H](CO)[C@@H](O)[C@H]1O | > 20 | inactive | inactive | > 20 | > 20 | inactive | inactive | > 100 | inactive | inactive | > 20 | > 20 | > 20 | inactive | inactive | > 20 | > 44 | inactive | inactive | inactive | IC50 [12]: > 20 µM; EC50 (Hepatitis C virus): 14.5 µM; Activity (Staphylococcus aureus [13]): inactive; IC50 (BJ): > 100 µM; IC50 (K562 [14]): > 20 µM; IC50 (A549): > 100 µM
Nc1nc(N)c2c(-c3ccco3)cn([C@@H]3O[C@H](CO)[C@@H](O)[C@H]3O)c2n1 | > 20 | inactive | inactive | > 20 | > 20 | inactive | inactive | > 100 | inactive | inactive | > 20 | > 20 | > 20 | inactive | inactive | > 20 | > 44 | inactive | inactive | inactive | IC50 [12]: > 20 µM; EC50 (Hepatitis C virus): 12.5 µM; Activity (Staphylococcus aureus [13]): inactive; IC50 (BJ): > 100 µM; IC50 (K562 [14]): > 20 µM; IC50 (A549): > 20 µM
COc1nc(N)nc2c1c(-c1cccs1)cn2[C@@H]1O[C@H](CO)[C@@H](O)[C@H]1O | > 20 | inactive | inactive | > 20 | > 20 | inactive | inactive | > 100 | inactive | inactive | > 20 | > 20 | > 20 | inactive | inactive | > 20 | > 44 | inactive | inactive | inactive | IC50 [12]: > 20 µM; EC50 (Hepatitis C virus): 6.07 µM; Activity (Staphylococcus aureus [13]): inactive; IC50 (BJ): 99.9 µM; IC50 (K562 [14]): > 20 µM; IC50 (A549): > 20 µM
COc1nc(N)nc2c1c(-c1ccco1)cn2[C@@H]1O[C@H](CO)[C@@H](O)[C@H]1O | > 20 | inactive | inactive | > 20 | > 20 | inactive | inactive | 89.7 | inactive | inactive | > 20 | > 20 | > 20 | inactive | inactive | > 20 | > 44 | inactive | inactive | inactive | IC50 [12]: > 20 µM; EC50 (Hepatitis C virus): 2.44 µM; Activity (Staphylococcus aureus [13]): inactive; IC50 (BJ): > 100 µM; IC50 (K562 [14]): > 20 µM; IC50 (A549): > 20 µM
Nc1nc(N)c2c(-c3ccoc3)cn([C@@H]3O[C@H](CO)[C@@H](O)[C@H]3O)c2n1 | > 20 | inactive | inactive | > 20 | > 20 | inactive | inactive | > 100 | inactive | inactive | > 20 | > 20 | > 20 | inactive | inactive | > 20 | > 44 | inactive | inactive | inactive | IC50 [12]: > 20 µM; EC50 (Hepatitis C virus): 21.3 µM; Activity (Staphylococcus aureus [13]): inactive; IC50 (BJ): > 100 µM; IC50 (K562 [14]): > 20 µM; IC50 (A549): > 20 µM
COc1nc(N)nc2c1c(-c1ccoc1)cn2[C@@H]1O[C@H](CO)[C@@H](O)[C@H]1O | > 20 | inactive | inactive | > 20 | > 20 | inactive | inactive | > 100 | inactive | inactive | > 20 | > 20 | > 20 | inactive | inactive | > 20 | > 44 | inactive | inactive | inactive | IC50 [12]: > 20 µM; EC50 (Hepatitis C virus): 19.7 µM; Activity (Staphylococcus aureus [13]): inactive; IC50 (BJ): > 100 µM; IC50 (K562 [14]): > 20 µM; IC50 (A549): > 20 µM
C#Cc1cn([C@@H]2O[C@H](CO)[C@@H](O)[C@H]2O)c2nc(C)nc(N)c12 | 12.6 | inactive | inactive | > 20 | > 20 | inactive | inactive | > 100 | inactive | inactive | > 20 | > 20 | 3.29 | inactive | inactive | > 20 | > 44 | inactive | inactive | inactive | IC50 [12]: > 20 µM; EC50 (Hepatitis C virus): 8 µM; Activity (Staphylococcus aureus [13]): inactive; IC50 (BJ): > 100 µM; IC50 (K562 [14]): > 20 µM; IC50 (A549): > 20 µM
Nc1nc2c(c(-c3cccs3)cn2[C@@H]2O[C@H](CO)[C@@H](O)[C@H]2O)c(=O)[nH]1 | > 20 | inactive | inactive | 19.8 | > 20 | inactive | inactive | > 100 | inactive | inactive | > 20 | > 20 | 16.8 | inactive | inactive | > 20 | > 44 | inactive | inactive | inactive | IC50 [12]: > 20 µM; EC50 (Hepatitis C virus): 18.8 µM; Activity (Staphylococcus aureus [13]): inactive; IC50 (BJ): > 100 µM; IC50 (K562 [14]): > 20 µM; IC50 (A549): > 20 µM
